We go through nine compounds from ChEMBL document CHEMBL1133575 (J Med Chem, 2000).

Test [1] addresses Sodium-dependent dopamine transporter (Homo sapiens, UniProt Q01959). Briefly: Binding Affinity to cocaine site of dopamine transporter in caudate nuclei which was homogenized and incubated with [3H]mazindol.
The target of test [2] is T1, Sodium-dependent dopamine transporter (Rattus norvegicus, UniProt P23977). The experiment in a line: Inhibition of [3H]DA Uptake at dopamine transporter in rat cortex was measured by liquid scintillation spectrometry. Format: tissue-based.
T1 sequence (P23977 whole entry): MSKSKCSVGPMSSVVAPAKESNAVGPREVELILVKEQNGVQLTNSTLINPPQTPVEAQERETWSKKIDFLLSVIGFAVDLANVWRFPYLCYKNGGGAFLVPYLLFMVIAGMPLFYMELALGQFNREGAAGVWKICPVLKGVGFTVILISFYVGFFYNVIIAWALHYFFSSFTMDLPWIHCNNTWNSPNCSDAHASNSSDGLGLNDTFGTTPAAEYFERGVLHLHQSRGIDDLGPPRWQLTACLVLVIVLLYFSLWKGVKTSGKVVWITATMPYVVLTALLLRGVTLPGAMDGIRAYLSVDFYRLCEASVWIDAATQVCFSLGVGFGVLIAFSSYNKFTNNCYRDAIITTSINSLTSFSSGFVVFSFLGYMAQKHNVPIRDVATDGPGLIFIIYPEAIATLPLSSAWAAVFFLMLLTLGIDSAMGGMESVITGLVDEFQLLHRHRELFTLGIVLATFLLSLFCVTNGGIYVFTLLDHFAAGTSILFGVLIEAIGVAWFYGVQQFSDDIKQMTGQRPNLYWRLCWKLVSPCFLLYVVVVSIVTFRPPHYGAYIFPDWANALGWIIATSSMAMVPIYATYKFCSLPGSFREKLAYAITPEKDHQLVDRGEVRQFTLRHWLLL
The target of test [3] is Norepinephrine transporter (Rattus norvegicus, UniProt Q9WTR4). Briefly: Compound was tested for Inhibition of [3H]NE Uptake in rat parietal/occipital cortex. In outline: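 [3H]NE uptake used rat parietal/occipital cortex synaptosomes in modified KRH buffer. Drug was preincubated for 30 min at 37 °C, then radiolabel was added for 5 min. Uptake was stopped with cold sodium-free buffer, filtered and counted by liquid scintillation. Specific uptake was defined with 1 uM desipramine.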
Norepinephrine transporter, sequence (Q9WTR4 whole entry): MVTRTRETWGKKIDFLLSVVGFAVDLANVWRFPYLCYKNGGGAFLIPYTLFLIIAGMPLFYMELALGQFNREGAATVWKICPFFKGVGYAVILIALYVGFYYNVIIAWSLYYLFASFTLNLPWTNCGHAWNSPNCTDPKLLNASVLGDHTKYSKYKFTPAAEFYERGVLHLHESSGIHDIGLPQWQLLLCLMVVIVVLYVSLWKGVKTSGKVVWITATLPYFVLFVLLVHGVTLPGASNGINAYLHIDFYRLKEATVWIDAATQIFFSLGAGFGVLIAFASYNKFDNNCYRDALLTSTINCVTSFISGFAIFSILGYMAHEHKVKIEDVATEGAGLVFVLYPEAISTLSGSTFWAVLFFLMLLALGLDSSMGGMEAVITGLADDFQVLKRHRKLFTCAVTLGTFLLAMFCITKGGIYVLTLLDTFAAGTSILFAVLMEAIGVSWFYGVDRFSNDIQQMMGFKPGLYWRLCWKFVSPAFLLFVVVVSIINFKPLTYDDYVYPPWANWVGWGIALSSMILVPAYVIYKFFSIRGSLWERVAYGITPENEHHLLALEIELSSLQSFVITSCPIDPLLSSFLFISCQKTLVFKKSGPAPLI

The target in test [4] is Sodium-dependent serotonin transporter (Rattus norvegicus, UniProt P31652). Briefly: Compound was tested for Inhibition of [3H]5-HT Uptake in rat mid brain. It counts as tissue-based. In outline:
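[3H]5-HT uptake used rat midbrain synaptosomes in modified KRH buffer. Drug was preincubated for 30 min at 37 °C, then tritiated substrate was added for 5 min. Uptake was stopped in cold sodium-free buffer, filtered and counted by scintillation. Specific uptake was defined with 10 uM fluoxetine.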

Test [5] deals with T1, Sodium-dependent dopamine transporter. The experiment in a line: Inhibition of [3H]DA Uptake at Dopamine transporter in rat cortex was measured by liquid scintillation spectrometry. It counts as tissue-based.
Test [6] has the same target. Briefly: Binding Affinity to cocaine site of Dopamine transporter in caudate nuclei which was homogenized and incubated with [3H]mazindol. In outline:
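Rat striatal membranes, washed in KRH buffer (pH 7.4, with 0.01 mM nialamide) and frozen at −80 °C, thawed at 75–125 ug protein/mL. Incubated with [3H]mazindol plus competitor for 60 min at 4 °C. […] Separated by GF/C filtration and counted by scintillation. IC50 fitted with LIGAND.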

Sodium-dependent dopamine transporter (Homo sapiens, UniProt Q01959), sequence (Q01959 whole entry): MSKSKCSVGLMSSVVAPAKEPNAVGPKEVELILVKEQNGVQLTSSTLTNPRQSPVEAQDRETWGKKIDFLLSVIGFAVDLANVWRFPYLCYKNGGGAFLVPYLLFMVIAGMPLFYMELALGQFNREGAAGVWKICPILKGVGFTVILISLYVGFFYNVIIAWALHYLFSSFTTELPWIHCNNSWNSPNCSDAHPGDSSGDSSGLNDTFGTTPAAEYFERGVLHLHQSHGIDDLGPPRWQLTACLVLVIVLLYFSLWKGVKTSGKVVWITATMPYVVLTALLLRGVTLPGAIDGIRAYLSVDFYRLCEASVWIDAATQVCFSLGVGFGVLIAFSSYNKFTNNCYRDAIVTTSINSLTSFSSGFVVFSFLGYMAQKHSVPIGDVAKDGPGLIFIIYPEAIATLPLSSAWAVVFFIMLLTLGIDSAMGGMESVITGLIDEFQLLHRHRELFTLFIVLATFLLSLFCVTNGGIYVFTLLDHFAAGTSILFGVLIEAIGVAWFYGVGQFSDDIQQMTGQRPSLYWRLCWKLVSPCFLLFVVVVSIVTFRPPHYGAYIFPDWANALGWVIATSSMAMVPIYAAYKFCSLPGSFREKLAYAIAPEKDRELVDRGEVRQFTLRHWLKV
Sodium-dependent serotonin transporter, sequence (P31652 whole entry): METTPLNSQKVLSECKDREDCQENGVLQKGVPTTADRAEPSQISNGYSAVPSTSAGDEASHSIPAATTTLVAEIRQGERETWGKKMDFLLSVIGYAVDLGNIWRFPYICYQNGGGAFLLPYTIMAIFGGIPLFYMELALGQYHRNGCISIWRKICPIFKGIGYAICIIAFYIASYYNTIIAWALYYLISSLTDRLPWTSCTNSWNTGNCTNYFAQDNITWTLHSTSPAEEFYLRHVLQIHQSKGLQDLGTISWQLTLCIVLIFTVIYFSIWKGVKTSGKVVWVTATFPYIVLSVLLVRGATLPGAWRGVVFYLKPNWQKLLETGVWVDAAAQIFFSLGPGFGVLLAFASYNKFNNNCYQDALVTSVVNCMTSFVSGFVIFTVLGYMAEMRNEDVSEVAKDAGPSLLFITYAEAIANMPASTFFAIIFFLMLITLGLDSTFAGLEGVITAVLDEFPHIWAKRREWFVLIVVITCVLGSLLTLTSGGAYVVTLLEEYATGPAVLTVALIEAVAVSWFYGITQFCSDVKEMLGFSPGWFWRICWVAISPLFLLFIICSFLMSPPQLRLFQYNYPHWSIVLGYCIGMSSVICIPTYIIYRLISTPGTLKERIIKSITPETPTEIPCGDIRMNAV

Consider `CN1CCC(O)(c2ccc(Cl)cc2Cl)C([C@@H](O)c2ccc(Cl)cc2Cl)C1` (stereo not given in full), for which the figures for the Ki in test [1] and in test [2] were 4.35 µM and 7.52 µM, respectively.
`Cc1ccc(C2OC(=O)OC3(c4ccc(C)cc4)CCN(C)CC23)cc1` (stereo not given): affinity in test [2] was put at a Ki of 9.48 µM.
With `CN1CCC(O)(c2ccc(Cl)c(Cl)c2)C(C(=O)c2ccc(Cl)c(Cl)c2)C1` (stereo not given), the Ki was determined as 0.0109 µM in test [1], 0.051 µM in test [2], 0.177 µM in test [3] and 2.38 µM in test [4].
Turning to `CN1CCC(O)(c2ccccc2)C(C(=O)c2ccccc2)C1` (stereo not given), the Ki in test [5] was 2.59 µM; in test [6], 4.42 µM.
Take `CN1CCC(O)(c2ccc(Cl)cc2Cl)C(C(=O)c2ccc(Cl)cc2Cl)C1` (stereo not given): in test [2], the Ki was 5.85 µM.
As to `Cc1ccc(C(=O)C2CN(C)CCC2(O)c2ccc(C)cc2)cc1` (stereo not given), the Ki in test [5] amounted to 0.36 µM; in test [3], 3.86 µM; in test [4], 1.63 µM; in test [6] it was 0.492 µM.
As to `CN1CCC(O)(c2ccc(Cl)c(Cl)c2)C([C@@H](O)c2ccc(Cl)c(Cl)c2)C1` (stereo not given in full), the Ki was 4.14 µM in test [1] and 4.22 µM in test [2].
Turning to `Cc1ccc([C@H](O)C2CN(C)CCC2(O)c2ccc(C)cc2)cc1` (stereo not given in full), the Ki came to 10.7 µM in test [1] and 15.8 µM in test [2].
For `CN1CCC(O)(c2ccc(F)cc2)C(C(=O)c2ccc(F)cc2)C1` (stereo not given) [FLAZALONE] the same measures were 5.7 µM and 4.2 µM.
